Data taken from ChEMBL document CHEMBL1124427, “Studies on prodrugs. 11. Synthesis and antimicrobial activity of N-[(4-methyl-5-methylene-2-oxo-1,3-dioxolan-4-yl)oxy]norfloxacin ” (J Med Chem, 1989).
Converted amounts (≈) assume the structure as drawn.

Experiments:
Pseudomonas aeruginosa [1] = assay: Oral efficacy of compound after peroral administration on systemic infection by Pseudomonas aeruginosa E-2; format: functional
Summary of the method: (§1)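 Groups of five male ddY mice (20 ± 2 g) were given 0.5 mL of bacteria intraperitoneally at 10 or 100 times the 50% lethal dose. One hour after infection they were treated orally with compound suspended in 0.5% sodium (carboxymethyl)cellulose. Survival was scored at 1 week, and ED50 is given with 95% confidence limits.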

Bacillus subtilis = assay: Minimum inhibitory concentration tested against Bacillus subtilis ATCC 6633; format: functional
Summary of the method: (§2)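 Agar dilution used serial 2-fold dilutions in Mueller-Hinton agar, with plate concentrations of 0.006–100 µg/mL and an inoculum of about 10^8 cfu/mL.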

Pseudomonas aeruginosa [2] = assay: Minimum inhibitory concentration tested against Pseudomonas aeruginosa E-2; format: functional; summary of the method: as §2
Escherichia coli [3] = assay: Oral efficacy of compound after peroral administration on systemic infection by Escherichia coli KC-14; format: functional; summary of the method: as §1
Escherichia coli [4] = assay: (§3) Minimum inhibitory concentration tested against Escherichia coli KC-14; format: functional; summary of the method: as §2
Proteus vulgaris = assay: Minimum inhibitory concentration tested against Proteus vulgaris OX-19; format: functional; summary of the method: as §2
Escherichia coli [5] = assay: Effective dose of compound against Escherichia coli KC-14 in mice after oral administration
Serratia marcescens = assay: Minimum inhibitory concentration tested against Serratia marcescens LAM 1184; format: functional; summary of the method: as §2
Klebsiella pneumoniae = assay: Minimum inhibitory concentration tested against Klebsiella pneumoniae PC1602; format: functional; summary of the method: as §2
[6] = Lethal dose of compound after peroral administration in rats; format: toxicity, organism-based; details: rat, in vivo, po
Summary of the method: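 Each compound was given orally as a suspension in 0.5% CMC. Deaths were counted over 1 week, and LD50 was calculated by the method of Weil.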

[7] = Area under curve value of compound per hour after oral administration; format: ADME
Summary of the method: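 Mice were dosed orally at the equivalent of 50 mg/kg NFLX, suspended in 0.5% sodium (carboxymethyl)cellulose. They were killed by bleeding at 0.25, 0.5, 1.0, 2.0, 3.0 and 4.0 h. Serum NFLX was measured by HPLC with UV detection at 280 nm, and AUC was expressed in µg/mL per h.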

Escherichia coli [8] = assay: Oral efficacy of compound after peroral administration on systemic infection by Escherichia coli KC-14 in rat; format: functional
Staphylococcus aureus [9] = assay: Minimum inhibitory concentration tested against Staphylococcus aureus FDA207PJC-1; format: functional; summary of the method: as §2
Staphylococcus aureus [10] = assay: Oral efficacy of compound after peroral administration on systemic infection by Staphylococcus aureus IID803; format: functional; summary of the method: as §1
Escherichia coli [11] = assay: Effective dose of compound against Escherichia coli KC-14 in mice after oral administration; remark: listed apart in the source
Escherichia coli [12] = assay: as §3; format: functional; remark: listed apart in the source
Summary of the method: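 MIC by serial 2-fold agar dilution on Mueller-Hinton agar, with an inoculum of about 10^8 cfu/mL and plate concentrations of 0.006–100 μg/mL.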

| SMILES | ED50 (Pseudomonas aeruginosa [1]) | MIC (Bacillus subtilis) | MIC (Pseudomonas aeruginosa [2]) | ED50 (Escherichia coli [3]) | MIC (Escherichia coli [4]) | MIC (Proteus vulgaris) | ED50 (Escherichia coli [5]) | MIC (Serratia marcescens) | MIC (Klebsiella pneumoniae) | LD50 [6] | AUC [7] | ED50 (Escherichia coli [8]) | MIC (Staphylococcus aureus [9]) | ED50 (Staphylococcus aureus [10]) | ED50 (Escherichia coli [11]) | MIC (Escherichia coli [12]) |
| --- | --- | --- | --- | --- | --- | --- | --- | --- | --- | --- | --- | --- | --- | --- | --- | --- |
| C=C1OC(=O)OC1(C)ON1CCN(c2cc3c(cc2F)c(=O)c(C(=O)O)cn3CC)CC1 (stereo not given) | 17.7 mg/kg | 0.19 mg/L (≈ 0.425 µM) | 6.25 mg/L (≈ 14 µM) | 1.31 mg/kg | 1.56 mg/L (≈ 3.49 µM) | 0.05 mg/L (≈ 0.112 µM) | 1.31 mg/kg | 3.12 mg/L (≈ 6.97 µM) | 0.1 mg/L (≈ 0.224 µM) | > 4000 mg/kg | 5.4 µg·h/mL | 2.68 mg/kg | 0.78 mg/L (≈ 1.74 µM) | 70.7 mg/kg |  |  |
| CCn1cc(C(=O)O)c(=O)c2cc(F)c(N3CCN(Cc4oc(=O)oc4C)CC3)cc21 | 20.3 mg/kg | 0.19 mg/L (≈ 0.44 µM) | 1.56 mg/L (≈ 3.62 µM) | 1.93 mg/kg |  | 0.1 mg/L (≈ 0.232 µM) |  | 0.39 mg/L (≈ 0.904 µM) | 0.1 mg/L (≈ 0.232 µM) | > 4000 mg/kg | 5.7 µg·h/mL | 6.16 mg/kg | 0.39 mg/L (≈ 0.904 µM) | 93.3 mg/kg | 1.93 mg/kg | 0.2 mg/L (≈ 0.464 µM) |
| CCn1cc(C(=O)O)c(=O)c2cc(F)c(N3CCNCC3)cc21 [NORFLOXACIN] | 77.1 mg/kg | 0.19 mg/L (≈ 0.595 µM) | 0.39 mg/L (≈ 1.22 µM) | 3.15 mg/kg |  | 0.05 mg/L (≈ 0.157 µM) |  | 0.19 mg/L (≈ 0.595 µM) | 0.05 mg/L (≈ 0.157 µM) | > 4000 mg/kg | 1.8 µg·h/mL |  | 0.19 mg/L (≈ 0.595 µM) |  | 3.13 mg/kg | 0.1 mg/L (≈ 0.313 µM) |
